{
  "source": "paper PMC7094870",
  "about": "(ACS chemical biology, 2020)",
  "key": {"(UniProt A4D937)": {"biological_target": "(UniProt A4D937)", "sequence (A4D937 1-450)": "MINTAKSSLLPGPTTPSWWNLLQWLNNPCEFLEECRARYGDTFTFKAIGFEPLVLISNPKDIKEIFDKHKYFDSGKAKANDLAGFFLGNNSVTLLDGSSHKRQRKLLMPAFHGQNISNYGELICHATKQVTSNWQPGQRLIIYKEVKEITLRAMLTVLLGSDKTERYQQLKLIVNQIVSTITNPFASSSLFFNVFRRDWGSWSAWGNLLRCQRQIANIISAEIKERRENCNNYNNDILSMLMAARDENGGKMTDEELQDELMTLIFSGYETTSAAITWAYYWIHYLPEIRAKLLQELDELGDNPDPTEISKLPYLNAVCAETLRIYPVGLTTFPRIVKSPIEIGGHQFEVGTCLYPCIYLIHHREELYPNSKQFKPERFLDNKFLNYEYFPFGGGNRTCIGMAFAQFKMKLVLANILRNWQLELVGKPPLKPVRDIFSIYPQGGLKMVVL", "assay": "CrpE P450 substrate binding titration", "design": "species or system Nostoc sp. ATCC 53789"}, "[1]": {"test_system": "CrpE P450 (histidine tagged)", "assay": "CrpE P450 substrate binding titration", "design": "species or system Nostoc sp. ATCC 53789", "settings": "type I (substrate-like) or type II (inhibitor-like) shift"}, "CrpE P450": {"test_system": "CrpE P450", "assay": "CrpE in vitro epoxidation conversion assay", "type": "biochemical, Nostoc sp. ATCC 53789"}, "[2]": {"test_system": "CrpTE (cryptophycin thioesterase)", "assay": "Analytical substrate conversion assay of CrpTE", "type": "biochemical", "procedure,_shortened": "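Analytical-scale reactions of CrpTE with NAc-activated seco substrates carrying varied unit A aryl or heterocyclic groups (including methyl pyrazoles), with the benzyl substrate run as a control. Chromatographic peaks were assigned to unreacted starting material, hydrolysis product and cyclized macrolactone. Where starting material and hydrolysis peaks co-eluted, values were estimated from extrapolated peaks.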"}},
  "data": [
    {"smiles": "COc1ccc(C[C@H]2NC(=O)/C=C/C[C@@H]([C@H](C)/C=C/c3ccccc3)OC(=O)[C@H](CC(C)C)OC(=O)[C@H](C)CNC2=O)cc1Cl", "note": "[16a, cryptophycin 3]", "values": [
      {"measurement": "Kd", "setting": "(UniProt A4D937)", "value": "530 ± 150", "unit": "nM"},
      {"measurement": "spectral shift on binding to CrpE", "setting": "[1]", "value": "type I shift"},
      {"measurement": "conversion (CrpE epoxidation)", "setting": "CrpE P450; RhFRED redox system", "value": "no conversion"},
      {"measurement": "percent conversion (CrpE epoxidation)", "setting": "CrpE P450; spinach ferredoxin and ferredoxin reductase redox system", "value": 38, "unit": "%"},
      {"measurement": "total turnover number (TTN)", "setting": "[2]; TTN = moles of product / moles of TE", "value": 110},
      {"measurement": "percent conversion (CrpTE cyclization)", "setting": "[2]; analytical scale, wild type CrpTE, NAc-activated seco substrate", "value": 73, "unit": "%"}
    ]}
  ]
}
